# Assay results from ChEMBL document CHEMBL5724801, “EUbOPEN Chemogenomics Library - Multiplex” (2024).
# Several values for one entry are separate records, joined by “and”; a condition that tells them apart may be missing. Identical values can stand only once.
# Test system: HEK-293T
# Test: Multiplex assay against HEK293T
# Type: toxicity, cell-based
# Settings: human, 12 h, 1 µM, compound concentration 1 uM
# Summary of the method: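 Per cents of healthy-nucleus cells form the tubulin, mitochondrial-mass and membrane-permeability phenotype values. Live cells were stained at seeding with Hoechst33342, BioTracker Green Microtubule Cytoskeleton Dye, MitoTracker Red and Annexin V Alexa Fluor 680. After compound addition they were imaged on a CQ1 microscope at 37°C and 5% CO2, and CellPathfinder machine-learning gating split them into Hoechst high-intensity objects or normal cells, normal cells into healthy, pyknosed or fragmented nuclei, and pyknosed cells into mitotic or apoptotic.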
Compound,Population Apoptotic (%),Population Fragmented Nuclei (%),Population Hoechst High Intensity Objects (%),Population Membrane Permeable-Phenotype (%),Population Mitochondria Different-Phenotype (%),Population Mitotic Cells (%),Population Normal (%),Population Pyknosed Nuclei (%),Total Cell Count
Cl.Clc1cc2cc(c1)-c1cnn3ccc(nc13)NCCOCCO2,7.52% and 9.38%,1.41% and 6.41%,0%,0.46% and 0%,39.63% and 22.22%,92.48% and 90.62%,100%,37.46% and 82.05%,355 and 156
CN(C)Cc1cccc(NC(=C2C(=O)Nc3cc(C(N)=O)ccc32)c2ccccc2)c1,11.04% and 8.47%,2.49% and 2.04%,0.28% and 0%,0.51% and 7.69%,22.73% and 15.38%,88.96% and 91.53%,99.72% and 100%,42.66% and 80.27%,362 and 147

# Same assay, conditions: human, 12 h, 10 µM, compound concentration 10 uM
Compound,Population Apoptotic (%),Population Fragmented Nuclei (%),Population Healthy Nuclei (%),Population Hoechst High Intensity Objects (%),Population Membrane Permeable-Phenotype (%),Population Mitochondria Different-Phenotype (%),Population Mitotic Cells (%),Population Normal (%),Population Pyknosed Nuclei (%),Total Cell Count
Cl.Clc1cc2cc(c1)-c1cnn3ccc(nc13)NCCOCCO2,20.33% and 8.33%,2.02% and 1.83%,56.57% and 25%,0% and 0.61%,1.19% and 2.44%,35.71% and 26.83%,79.67% and 91.67%,100% and 99.39%,41.41% and 73.17%,297 and 165
CN(C)Cc1cccc(NC(=C2C(=O)Nc3cc(C(N)=O)ccc32)c2ccccc2)c1,15.53% and 28.8%,3.04% and 4.44%,56.2% and 26.11%,0.25% and 0%,0.45% and 2.13%,20.72% and 17.02%,84.47% and 71.2%,99.75% and 100%,40.76% and 69.44%,396 and 180

# Same assay, conditions: human, 12 h, 10 µM, compound concentration 10 uM
row,Compound,Population Tubulin-Different-Phenotype (%)
1,CN(C)Cc1cccc(NC(=C2C(=O)Nc3cc(C(N)=O)ccc32)c2ccccc2)c1,14.86% and 40.43%

# Same assay, conditions: human, 24 h, 1 µM, compound concentration 1 uM
Compound,Population Apoptotic (%),Population Fragmented Nuclei (%),Population Hoechst High Intensity Objects (%),Population Membrane Permeable-Phenotype (%),Population Mitochondria Different-Phenotype (%),Population Mitotic Cells (%),Population Normal (%),Population Tubulin-Different-Phenotype (%),Population Healthy Nuclei (%),Population Pyknosed Nuclei (%)
Cl.Clc1cc2cc(c1)-c1cnn3ccc(nc13)NCCOCCO2,18.58% and 9.43%,0.93% and 4.73%,0%,1.19% and 0%,17.58% and 22.86%,81.42% and 90.57%,100%,11.16% and 5.71%,–,–
CN(C)Cc1cccc(NC(=C2C(=O)Nc3cc(C(N)=O)ccc32)c2ccccc2)c1,13.33% and 15.56%,0.9% and 4.61%,0.18% and 0.65%,1.39% and 1.82%,9.47% and 14.55%,86.67% and 84.44%,99.82% and 99.35%,13.16% and 7.27%,77.6% and 36.18%,21.51% and 59.21%

# Same assay, conditions: human, 24 h, 10 µM, compound concentration 10 uM
Compound,Population Apoptotic (%),Population Fragmented Nuclei (%),Population Healthy Nuclei (%),Population Hoechst High Intensity Objects (%),Population Membrane Permeable-Phenotype (%),Population Mitochondria Different-Phenotype (%),Population Mitotic Cells (%),Population Normal (%),Population Pyknosed Nuclei (%),Population Tubulin-Different-Phenotype (%)
Cl.Clc1cc2cc(c1)-c1cnn3ccc(nc13)NCCOCCO2,25.26% and 16.38%,2.17% and 2.23%,72.01% and 32.96%,0%,0.75% and 0%,30.19% and 10.17%,74.74% and 83.62%,100%,25.82% and 64.8%,9.81% and 5.08%
CN(C)Cc1cccc(NC(=C2C(=O)Nc3cc(C(N)=O)ccc32)c2ccccc2)c1,26.06% and 39.09%,1.76% and 3.57%,66.02% and 40.31%,0.19% and 0%,0.89% and 0%,22.78% and 25.32%,73.94% and 60.91%,99.81% and 100%,32.23% and 56.12%,32.25% and 18.99%

# Same assay, conditions: human, 24 h, 10 µM, compound concentration 10 uM
row,Compound,Total Cell Count
1,Cl.Clc1cc2cc(c1)-c1cnn3ccc(nc13)NCCOCCO2,368 and 179
2,CN(C)Cc1cccc(NC(=C2C(=O)Nc3cc(C(N)=O)ccc32)c2ccccc2)c1,513 and 196

# Same assay, conditions: human, 48 h, 1 µM, compound concentration 1 uM
Compound,Population Fragmented Nuclei (%),Population Healthy Nuclei (%),Population Hoechst High Intensity Objects (%),Population Membrane Permeable-Phenotype (%),Population Mitochondria Different-Phenotype (%),Population Mitotic Cells (%),Population Normal (%),Population Apoptotic (%),Population Pyknosed Nuclei (%)
Cl.Clc1cc2cc(c1)-c1cnn3ccc(nc13)NCCOCCO2,3.48% and 1.96%,87.01% and 64.71%,0% and 0.97%,5.92% and 3.03%,15.1% and 25%,97.71% and 83.82%,100% and 99.03%,–,–
CN(C)Cc1cccc(NC(=C2C(=O)Nc3cc(C(N)=O)ccc32)c2ccccc2)c1,1.84% and 0.58%,85.36% and 62.57%,0%,5.39% and 0.93%,17.15% and 29.91%,89.93% and 80.95%,100%,10.07% and 19.05%,12.8% and 36.84%

# Same assay, conditions: human, 48 h, 10 µM, compound concentration 10 uM
Compound,Population Apoptotic (%),Population Fragmented Nuclei (%),Population Healthy Nuclei (%),Population Hoechst High Intensity Objects (%),Population Membrane Permeable-Phenotype (%),Population Mitochondria Different-Phenotype (%),Population Mitotic Cells (%),Population Normal (%),Population Pyknosed Nuclei (%)
Cl.Clc1cc2cc(c1)-c1cnn3ccc(nc13)NCCOCCO2,16.05% and 15.07%,3.95% and 2.66%,86.64% and 69.58%,0.12% and 0.75%,3.08% and 0%,26.54% and 19.13%,83.95% and 84.93%,99.88% and 99.25%,9.41% and 27.76%
CN(C)Cc1cccc(NC(=C2C(=O)Nc3cc(C(N)=O)ccc32)c2ccccc2)c1,19.7% and 35.71%,2.75% and 2.37%,80.73% and 58.89%,0.12% and 0.39%,4.19% and 2.01%,43.1% and 38.26%,80.3% and 64.29%,99.88% and 99.61%,16.52% and 38.74%
